# Experimental data published in ChEMBL document CHEMBL3259768, “Structure-activity relationships for vitamin D3-based aromatic a-ring analogues as hedgehog pathway inhibitors” (J Med Chem, 2014).
# The source made the active and inactive calls. The rule behind the calls is not given here.
# Columns and labels:
# [1] = biological target: T1, Vitamin D3 receptor (Mus musculus) (UniProt P48281); test: Activation of VDR in mouse C3H10T1/2 cells assessed as upregulation of CYP24A1 mRNA expression at 5 uM after 24 hrs by RT-PCR analysis relative to DMSO-treated control; assay type: cell-based; settings: C3H 10T1/2
# T1 sequence (whole entry): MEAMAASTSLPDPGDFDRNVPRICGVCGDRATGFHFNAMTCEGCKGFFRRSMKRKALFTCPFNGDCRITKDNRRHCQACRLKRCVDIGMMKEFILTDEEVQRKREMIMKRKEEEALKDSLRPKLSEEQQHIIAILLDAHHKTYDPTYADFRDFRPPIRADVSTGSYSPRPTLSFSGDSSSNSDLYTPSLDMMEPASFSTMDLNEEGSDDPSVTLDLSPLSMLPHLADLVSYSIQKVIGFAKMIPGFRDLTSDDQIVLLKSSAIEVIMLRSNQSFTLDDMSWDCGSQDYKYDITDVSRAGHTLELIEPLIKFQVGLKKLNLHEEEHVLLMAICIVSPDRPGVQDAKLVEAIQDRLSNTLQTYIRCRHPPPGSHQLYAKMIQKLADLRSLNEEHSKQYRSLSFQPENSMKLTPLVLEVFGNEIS
# Summary of the method: (§1)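 Cyp24A1 mRNA read by qPCR after 24 h exposure at 5 μM. Up-regulation normalized to DMSO control, set to 1.0.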
# [2] = biological target: T2, Vitamin D3 receptor (Homo sapiens) (UniProt P11473); test: Competitive binding affinity to full length human VDR by fluorescence polarization assay
# T2 sequence (whole entry): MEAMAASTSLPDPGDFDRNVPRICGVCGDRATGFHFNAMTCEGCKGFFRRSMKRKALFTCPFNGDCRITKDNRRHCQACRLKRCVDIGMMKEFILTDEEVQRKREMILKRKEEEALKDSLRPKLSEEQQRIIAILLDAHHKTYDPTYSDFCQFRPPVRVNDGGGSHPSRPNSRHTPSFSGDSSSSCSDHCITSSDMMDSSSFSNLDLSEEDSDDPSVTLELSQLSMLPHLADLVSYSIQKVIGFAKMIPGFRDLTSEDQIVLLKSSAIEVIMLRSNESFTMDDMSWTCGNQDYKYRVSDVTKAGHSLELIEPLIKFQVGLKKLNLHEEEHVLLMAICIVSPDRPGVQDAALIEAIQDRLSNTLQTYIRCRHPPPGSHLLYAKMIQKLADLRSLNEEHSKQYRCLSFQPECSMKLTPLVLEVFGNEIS
# Summary of the method: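 Fluorescence polarization competition against a tight-binding fluorescent ligand on full-length human VDR. Tested at up to 100 μM, with calcitriol as positive control. At least two separate experiments.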
# [3] = Inhibition of hedgehog signaling pathway-mediated GLI1 mRNA expression in mouse C3H10T1/2 cells after 24 hrs by RT-PCR analysis; assay type: cell-based; settings: for inhibition: C3H 10T1/2; for IC50: C3H 10T1/2, 24 h
# Summary of the method: (§2)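 OHC-stimulated C3H10T1/2 cells (20α- and 22(S)-hydroxycholesterol, 5 μM each) given analogue at a range of concentrations. Gli1 and Ptch mRNA quantified by qPCR. IC50 given as mean ± SEM of at least two experiments run in triplicate.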
# [4] = Inhibition of hedgehog signaling pathway-mediated PTCH mRNA expression in human DaOY cells after 24 hrs by RT-PCR analysis; assay type: cell-based
# Summary of the method: (§3)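 ASZ001 (murine BCC) or DAOY (human medulloblastoma) cells given analogue at a range of concentrations. Gli1 and Ptch mRNA quantified by qPCR. IC50 given as mean ± SEM of at least two experiments in triplicate.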
# [5] = Inhibition of hedgehog signaling pathway-mediated GLI1 mRNA expression in human DaOY cells after 24 hrs by RT-PCR analysis; assay type: cell-based; summary of the method: as §3
# [6] = Inhibition of hedgehog signaling pathway-mediated PTCH mRNA expression in mouse C3H10T1/2 cells after 24 hrs by RT-PCR analysis; assay type: cell-based; settings: C3H 10T1/2, 24 h; summary of the method: as §2
# [7] = Inhibition of hedgehog signaling pathway-mediated GLI1 mRNA expression in mouse ASZ001 cells after 24 hrs by RT-PCR analysis; assay type: cell-based; settings: ASZ001, 24 h; summary of the method: as §3
# [8] = Inhibition of hedgehog signaling pathway-mediated GLI1 mRNA expression in mouse C3H10T1/2 cells assessed as residual activity at 5 uM after 24 hrs by RT-PCR analysis relative to 20alpha-hydroxycholesterol/22(S)-hydroxycholesterol; assay type: cell-based; settings: C3H 10T1/2
# Summary of the method: (§4)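 C3H10T1/2 cells co-treated with analogue and the oxysterol Hh activators 20α-hydroxycholesterol plus 22(S)-hydroxycholesterol (5 μM each) for 24 h. Gli1 mRNA measured by qPCR as % of OHC-only control (100%). Analogue at 5 μM, or at 0.5 μM where stated.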
# [9] = biological target: T2, Vitamin D3 receptor (Homo sapiens); test: Activation of VDR in human DaOY cells assessed as upregulation of CYP24A1 mRNA expression at 5 uM after 24 hrs by RT-PCR analysis relative to DMSO-treated control; assay type: cell-based; summary of the method: as §1
# [10] = biological target: T1, Vitamin D3 receptor (Mus musculus); test: Activation of VDR in mouse ASZ001 cells assessed as upregulation of CYP24A1 mRNA expression at 5 uM after 24 hrs by RT-PCR analysis relative to DMSO-treated control; assay type: cell-based; summary of the method: as §1
# [11] = Inhibition of hedgehog signaling pathway-mediated GLI1 mRNA expression in mouse C3H10T1/2 cells assessed as residual activity at 0.5 uM after 24 hrs by RT-PCR analysis relative to 20alpha-hydroxycholesterol/22(S)-hydroxycholesterol; assay type: cell-based; settings: C3H 10T1/2; summary of the method: as §4
# [12] = Inhibition of hedgehog signaling pathway-mediated PTCH mRNA expression in mouse ASZ001 cells up to 10 uM after 24 hrs by RT-PCR analysis; assay type: cell-based
# [13] = Inhibition of hedgehog signaling pathway-mediated GLI1 mRNA expression in mouse C3H10T1/2 cells after 24 hrs by RT-PCR analysis in presence of (1R,3aR,4S,7aR)-7a-methyl-1-((R)-6-methylheptan-2-yl)octahydro-1H-inden-4-yl 3-hydroxybenzoate; assay type: cell-based; settings: C3H 10T1/2
smiles,measurement,setting,value
CC(C)CCC[C@@H](C)[C@H]1CC[C@H]2[C@@H](OC(=O)c3ccccn3)CCC[C@]12C,fold change (FC),[1],57.1
same,Activity,[2],> 100 µM
same,inhibition,[3],Dose-dependent effect
same,IC50,[3],4.7 µM
same,IC50,[4],> 10 µM
same,IC50,[5],> 10 µM
same,IC50,[6],12.6 µM
same,IC50,[7],4.8 µM
same,Activity,[8],14.1%
same,fold change (FC),[9],1.1
same,fold change (FC),[10],4.8
CC(C)CCC[C@@H](C)[C@H]1CC[C@H]2[C@@H](OC(=O)c3cccnc3O)CCC[C@]12C,fold change (FC),[1],7.5
same,Activity,[8],23%
CC(C)CCC[C@@H](C)[C@H]1CC[C@H]2[C@@H](OC(=O)c3ccc(N)cc3)CCC[C@]12C,fold change (FC),[1],140
same,Activity,[2],> 100 µM
same,inhibition,[3],Dose-dependent effect
same,IC50,[3],1 µM
same,IC50,[4],> 10 µM
same,IC50,[5],> 10 µM
same,IC50,[6],2.9 µM
same,IC50,[7],5.3 µM
same,Activity,[8],15.4%
same,fold change (FC),[9],2.2
same,fold change (FC),[10],2.1
CC(C)CCC[C@@H](C)[C@H]1CC[C@H]2[C@@H](OC(=O)c3ccc4cc(O)ccc4c3)CCC[C@]12C,fold change (FC),[1],0.8
same,Activity,[8],91.9%
CC(C)CCC[C@@H](C)[C@H]1CC[C@H]2[C@@H](OC(=O)c3cccnc3)CCC[C@]12C,fold change (FC),[1],17.1
same,Activity,[8],20.7%
CC(C)CCC[C@@H](C)[C@H]1CC[C@H]2[C@@H](OC(=O)c3ccoc3)CCC[C@]12C,fold change (FC),[1],2.2
same,Activity,[8],91.5%
CS(=O)(=O)c1ccc(C(=O)Nc2ccc(Cl)c(-c3ccccn3)c2)c(Cl)c1,Activity,[11],4.8%
same,inhibition,[12],inactive
same,inhibition,[13],Active
CC(C)CCC[C@@H](C)[C@H]1CC[C@H]2[C@@H](O)CCC[C@]12C,fold change (FC),[1],3.6
same,Activity,[8],46.4%
CC(C)CCC[C@@H](C)[C@H]1CC[C@H]2[C@@H](OC(=O)c3ccc(Cl)cc3)CCC[C@]12C,fold change (FC),[1],0.8
same,Activity,[8],77.7%
CC(C)CCC[C@@H](C)[C@H]1CC[C@H]2[C@@H](OC(=O)c3cccc(N)c3)CCC[C@]12C,fold change (FC),[1],24.3
same,inhibition,[3],Dose-dependent effect
same,IC50,[3],1.3 µM
same,IC50,[4],> 10 µM
same,IC50,[5],9.2 µM
same,IC50,[6],2.5 µM
same,IC50,[7],7.1 µM
same,Activity,[8],2.4%
same,fold change (FC),[9],0.5
same,fold change (FC),[10],2.5
CC(C)CCC[C@@H](C)[C@H]1CC[C@H]2[C@@H](OC(=O)c3ccccc3Cl)CCC[C@]12C,fold change (FC),[1],0.9
same,Activity,[8],109%
CC(C)CCC[C@@H](C)[C@H]1CC[C@H]2[C@@H](OC(=O)c3cc(O)cc(O)c3)CCC[C@]12C,fold change (FC),[1],19
same,Activity,[2],> 100 µM
same,inhibition,[3],Dose-dependent effect
same,IC50,[3],1.8 µM
same,IC50,[4],> 10 µM
same,IC50,[5],5.7 µM
same,IC50,[6],4.5 µM
same,IC50,[7],4.1 µM
same,Activity,[8],8.6%
same,fold change (FC),[9],0.3
same,fold change (FC),[10],3.6
CC(C)CCC[C@@H](C)[C@H]1CC[C@H]2[C@@H](OC(=O)c3ccco3)CCC[C@]12C,fold change (FC),[1],1.7
same,Activity,[8],95%
CC(C)CCC[C@@H](C)[C@H]1CC[C@H]2[C@@H](OC(=O)c3cccc4cc(O)ccc34)CCC[C@]12C,fold change (FC),[1],4.7
same,Activity,[8],103%
CC(C)CCC[C@@H](C)[C@H]1CC[C@H]2[C@@H](OC(=O)c3ccc(N(C)C)cc3)CCC[C@]12C,fold change (FC),[1],1.4
same,Activity,[8],107%
CC(C)CCC[C@@H](C)[C@H]1CC[C@H]2[C@@H](OC(=O)c3cccc4ccccc34)CCC[C@]12C,fold change (FC),[1],2.7
same,Activity,[8],82.3%
COc1ccc(C(=O)O[C@H]2CCC[C@]3(C)[C@@H]([C@H](C)CCCC(C)C)CC[C@@H]23)cc1,fold change (FC),[1],0.9
same,Activity,[8],113%
CC(C)CCC[C@@H](C)[C@H]1CC[C@H]2[C@@H](OC(=O)c3ccc(O)cc3)CCC[C@]12C,fold change (FC),[1],18.8
same,Activity,[2],> 100 µM
same,inhibition,[3],Dose-dependent effect
same,IC50,[3],2.8 µM
same,IC50,[4],> 10 µM
same,IC50,[5],> 10 µM
same,IC50,[6],3.3 µM
same,IC50,[7],6.6 µM
same,Activity,[8],2.4%
same,fold change (FC),[9],1.5
same,fold change (FC),[10],6.3
CC(C)CCC[C@@H](C)[C@H]1CC[C@H]2[C@@H](OC(=O)c3cc4ccccc4[nH]3)CCC[C@]12C,fold change (FC),[1],2.7
same,Activity,[8],84.5%
CC(C)CCC[C@@H](C)[C@H]1CC[C@H]2[C@@H](OC(=O)c3ccncc3)CCC[C@]12C,fold change (FC),[1],14.7
same,Activity,[8],51.1%
COc1ccccc1C(=O)O[C@H]1CCC[C@]2(C)[C@@H]([C@H](C)CCCC(C)C)CC[C@@H]12,fold change (FC),[1],0.9
same,Activity,[8],98%
CC(C)CCC[C@@H](C)[C@H]1CC[C@H]2[C@@H](OC(=O)c3ccc4ccccc4c3)CCC[C@]12C,fold change (FC),[1],3
same,Activity,[8],77.4%
CC(C)CCC[C@@H](C)[C@H]1CC[C@H]2[C@@H](OC(=O)c3ccsc3)CCC[C@]12C,fold change (FC),[1],1.3
same,Activity,[8],109%
CC(C)CCC[C@@H](C)[C@H]1CC[C@H]2[C@@H](OC(=O)c3ncccc3O)CCC[C@]12C,fold change (FC),[1],3.1
same,Activity,[8],36.5%
CC(C)CCC[C@@H](C)[C@H]1CC[C@H]2[C@@H](OC(=O)c3ccccc3O)CCC[C@]12C,fold change (FC),[1],1.2
same,Activity,[8],115%
CC(C)CCC[C@@H](C)[C@H]1CC[C@H]2[C@@H](OC(=O)c3cccs3)CCC[C@]12C,fold change (FC),[1],1.6
same,Activity,[8],109%
CC(C)CCC[C@@H](C)[C@H]1CC[C@H]2[C@@H](OC(=O)c3cc(O)c(O)c(O)c3)CCC[C@]12C,fold change (FC),[1],11
same,Activity,[2],> 100 µM
same,inhibition,[3],Dose-dependent effect
same,IC50,[3],1.1 µM
same,IC50,[4],> 10 µM
same,IC50,[5],9.2 µM
same,IC50,[6],1.3 µM
same,IC50,[7],8.1 µM
same,Activity,[8],5.1%
same,fold change (FC),[9],1
same,fold change (FC),[10],1.3
